≈ marks a conversion by molar mass, not a printed value. Calls of active or inactive are those of the source. No cut-off for these calls is given here.
Assays:
Escherichia coli = experiment: Antibacterial activity against Escherichia coli MTCC 443 assessed as inhibition of bacterial growth incubated for 24 hrs by serial dilution method; type: functional
In short: (§1)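 MIC found by serial dilution, with ampicillin as positive control. Strains were Gram-negative E. coli MTCC 443 and Gram-positive B. subtilis MTCC 10619. A first agar diffusion screen of all compounds and the control was run at a fixed 100 μg/mL.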

Bacillus subtilis = experiment: Antibacterial activity against Bacillus subtilis MTCC 10619 assessed as inhibition of bacterial growth incubated for 24 hrs by serial dilution method; type: functional; in short: as §1
Plasma [1] = experiment: Antiplatelet aggregation activity in rabbit platelet-rich plasma assessed as inhibition of arachidonic acid-induced platelet aggregation by turbidimetric based Lumi-aggregometry; type: functional; conditions: Oryctolagus cuniculus
Macrophomina phaseolina = experiment: Antifungal activity against Macrophomina phaseolina assessed as inhibition of fungal growth by agar well diffusion method; type: functional
Plasma [2] = experiment: Potency index, ratio of Acetylsalicylic acid IC50 to test compound IC50 for antiplatelet aggregation activity in rabbit platelet-rich plasma assessed as inhibition of arachidonic acid-induced platelet aggregation by turbidimetric aggregometry analysis; type: functional, Oryctolagus cuniculus
Trichoderma reesei [3] = experiment: Antifungal activity against Trichoderma reesei assessed as inhibition of fungal growth by agar well diffusion method; type: functional
Aspergillus niger [4] = experiment: Antifungal activity against Aspergillus niger assessed as inhibition of fungal growth by agar well diffusion method; type: functional
Trichoderma reesei [5] = experiment: Potency index, ratio of Ketaconazole MIC to test compound MIC for antifungal activity against Trichoderma reesei assessed as inhibition of fungal growth by agar well diffusion method; type: functional
Aspergillus niger [6] = experiment: Potency index, ratio of Ketaconazole MIC to test compound MIC for antifungal activity against Aspergillus niger assessed as inhibition of fungal growth by agar well diffusion method; type: functional

Row | MIC (Escherichia coli) [µg/mL] | MIC (Bacillus subtilis) [µg/mL] | IC50 (Plasma [1]) [µg/mL] | MIC (Macrophomina phaseolina) [µg/mL] | MIC (Trichoderma reesei [3]) [µg/mL] | MIC (Aspergillus niger [4]) [µg/mL] | Compound | Ratio (Plasma [2]) | Ratio (Trichoderma reesei [5]) | Activity (Bacillus subtilis) | Activity (Macrophomina phaseolina) | Activity (Trichoderma reesei [3]) | Ratio (Aspergillus niger [6]) | Ratio IC50 (Plasma [2]) | Activity (Aspergillus niger [4]) | Activity (Escherichia coli)
1 | 12.5 (≈ 35.8 µM) | 25 (≈ 71.5 µM) | – | – | – | – | CC1(C)S[C@@H]2[C@H](NC(=O)[C@H](N)c3ccccc3)C(=O)N2[C@H]1C(=O)O [AMPICILLIN] | – | – | – | – | – | – | – | – | –
2 | 6.25 (≈ 9.77 µM) | 25 (≈ 39.1 µM) | 8 (≈ 12.5 µM) | 12.5 (≈ 19.5 µM) | 25 (≈ 39.1 µM) | 25 (≈ 39.1 µM) | COc1cc2c(cc1OC)-c1c(OCc3ccccc3)c(OC)cc3c1C(CC2)N(S(=O)(=O)c1cccc(C(F)(F)F)c1)CC3 (stereo not given) | ~3 | – | – | – | – | – | – | – | –
3 | 12.5 (≈ 20.3 µM) | – | 30 (≈ 48.6 µM) | 12.5 (≈ 20.3 µM) | 6.25 (≈ 10.1 µM) | 50 (≈ 81.1 µM) | COc1cc2c(cc1OC)-c1c(OC)c(OCc3ccccc3)cc3c1C(CC2)N(S(=O)(=O)c1ccc([N+](=O)[O-])cc1)CC3 (stereo not given) | – | 1 | inactive | – | – | – | – | – | –
4 | 6.25 (≈ 9.96 µM) | – | 35 (≈ 55.7 µM) | – | – | 12.5 (≈ 19.9 µM) | COc1cc2c(cc1OC)-c1c(OCc3ccccc3)c(OC)cc3c1C(CC2)N(S(=O)(=O)c1ccc(C(C)(C)C)cc1)CC3 (stereo not given) | – | – | inactive | inactive | inactive | 1 | – | – | –
5 | 6.25 (≈ 9.77 µM) | 6.25 (≈ 9.77 µM) | 7 (≈ 10.9 µM) | – | 6.25 (≈ 9.77 µM) | – | COc1cc2c(cc1OC)-c1c(OC)c(OCc3ccccc3)cc3c1C(CC2)N(S(=O)(=O)c1cccc(C(F)(F)F)c1)CC3 (stereo not given) | – | 1 | – | inactive | – | – | 3 | inactive | –
6 | 50 (≈ 85.4 µM) | 25 (≈ 42.7 µM) | 10.5 (≈ 17.9 µM) | 50 (≈ 85.4 µM) | 25 (≈ 42.7 µM) | – | COc1cc2c(cc1OC)-c1c(OC)c(OCc3ccccc3)cc3c1C(CC2)N(S(=O)(=O)c1cccc(C)c1)CC3 (stereo not given) | – | – | – | – | – | – | >2 | inactive | –
7 | – | – | 21.3 (≈ 118 µM) | – | – | – | CC(=O)Oc1ccccc1C(=O)O [ASPIRIN] | – | – | – | – | – | – | – | – | –
8 | – | 12.5 (≈ 21.9 µM) | 14.7 (≈ 25.6 µM) | – | – | – | COc1cc2c(cc1OC)-c1c(OC)c(OCc3ccccc3)cc3c1C(CC2)N(S(=O)(=O)c1ccccc1)CC3 (stereo not given) | ~3 | – | – | inactive | inactive | – | – | inactive | inactive
9 | – | 25 (≈ 39.8 µM) | 35 (≈ 55.7 µM) | 25 (≈ 39.8 µM) | 50 (≈ 79.6 µM) | 6.25 (≈ 9.96 µM) | COc1cc2c(cc1OC)-c1c(OC)c(OCc3ccccc3)cc3c1C(CC2)N(S(=O)(=O)c1ccc(C(C)(C)C)cc1)CC3 (stereo not given) | – | – | – | – | – | – | – | – | inactive
10 | 12.5 (≈ 25.2 µM) | 50 (≈ 101 µM) | 15 (≈ 30.3 µM) | – | – | 25 (≈ 50.4 µM) | COc1cc2c(cc1OC)-c1c(OC)c(OC)cc3c1C(CC2)N(S(=O)(=O)c1ccccc1)CC3 (stereo not given) | ~3 | – | – | inactive | inactive | – | – | – | –
11 | 3.12 (≈ 5.34 µM) | 3.12 (≈ 5.34 µM) | 12.7 (≈ 21.6 µM) | 25 (≈ 42.7 µM) | 12.5 (≈ 21.3 µM) | 12.5 (≈ 21.3 µM) | COc1cc2c(cc1OC)-c1c(OCc3ccccc3)c(OC)cc3c1C(CC2)N(S(=O)(=O)c1cccc(C)c1)CC3 (stereo not given) | ~3 | – | – | – | – | 1 | – | – | –
12 | – | – | 12.7 (≈ 22.1 µM) | – | – | 6.25 (≈ 10.9 µM) | COc1cc2c(cc1OC)-c1c(OCc3ccccc3)c(OC)cc3c1C(CC2)N(S(=O)(=O)c1ccccc1)CC3 (stereo not given) | ~3 | – | inactive | inactive | inactive | – | – | – | inactive
13 | 50 (≈ 81.1 µM) | 12.5 (≈ 20.3 µM) | 32.7 (≈ 53 µM) | 12.5 (≈ 20.3 µM) | – | 25 (≈ 40.5 µM) | COc1cc2c(cc1OC)-c1c(OCc3ccccc3)c(OC)cc3c1C(CC2)N(S(=O)(=O)c1ccc([N+](=O)[O-])cc1)CC3 (stereo not given) | – | – | – | – | inactive | – | – | – | –
14 | – | – | 30 (≈ 55.5 µM) | 12.5 (≈ 23.1 µM) | – | 50 (≈ 92.5 µM) | COc1cc2c(cc1OC)-c1c(OC)c(OC)cc3c1C(CC2)N(S(=O)(=O)c1ccc([N+](=O)[O-])cc1)CC3 (stereo not given) | – | – | inactive | – | inactive | – | – | – | inactive
15 | 25 (≈ 44.4 µM) | 100 (≈ 177 µM) | 9.6 (≈ 17 µM) | 12.5 (≈ 22.2 µM) | – | 25 (≈ 44.4 µM) | COc1cc2c(cc1OC)-c1c(OC)c(OC)cc3c1C(CC2)N(S(=O)(=O)c1cccc(C(F)(F)F)c1)CC3 (stereo not given) | ~3 | – | – | – | inactive | – | – | – | –
16 | 6.25 (≈ 12.3 µM) | 25 (≈ 49.1 µM) | 12.7 (≈ 24.8 µM) | – | 12.5 (≈ 24.5 µM) | 12.5 (≈ 24.5 µM) | COc1cc2c(cc1OC)-c1c(OC)c(OC)cc3c1C(CC2)N(S(=O)(=O)c1cccc(C)c1)CC3 (stereo not given) | ~3 | – | – | inactive | – | 1 | – | – | –
17 | 3.12 (≈ 5.66 µM) | 12.5 (≈ 22.7 µM) | 36.7 (≈ 66.4 µM) | 6.25 (≈ 11.3 µM) | – | 100 (≈ 181 µM) | COc1cc2c(cc1OC)-c1c(OC)c(OC)cc3c1C(CC2)N(S(=O)(=O)c1ccc(C(C)(C)C)cc1)CC3 (stereo not given) | – | – | – | – | inactive | – | – | – | –

Row | Compound | MIC (Escherichia coli) [µg/mL] | MIC (Bacillus subtilis) [µg/mL] | IC50 (Plasma [1]) [µg/mL] | MIC (Macrophomina phaseolina) [µg/mL] | MIC (Trichoderma reesei [3]) [µg/mL] | MIC (Aspergillus niger [4]) [µg/mL] | Ratio (Plasma [2]) | Ratio (Trichoderma reesei [5]) | Activity (Bacillus subtilis) | Activity (Macrophomina phaseolina) | Activity (Trichoderma reesei [3]) | Ratio (Aspergillus niger [6]) | Ratio IC50 (Plasma [2]) | Activity (Aspergillus niger [4]) | Activity (Escherichia coli)
18 | CC(=O)N1CCN(c2ccc(OCC3COC(Cn4ccnc4)(c4ccc(Cl)cc4Cl)O3)cc2)CC1 (stereo not given) [KETOCONAZOLE] | – | – | – | 12.5 (≈ 23.5 µM) | 6.25 (≈ 11.8 µM) | 12.5 (≈ 23.5 µM) | – | – | – | – | – | – | – | – | –

— ChEMBL document CHEMBL6121033, “N-Arylsulfonylated C-Homoaporphines as a New Class of Antiplatelet and Antimicrobial Agents” (ACS Med Chem Lett, 2025)
